Reference: ChEMBL document CHEMBL4732158, “Bicyclic Ligand-Biased Agonists of S1P: Exploring Side Chain Modifications to Modulate the PK, PD, and Safety Profiles” (J Med Chem, 2021)
One block for each compound: values may come before it.

What was measured:
[1] = tested on: Rattus norvegicus; assay: Reduction in circulating lymphocytes count in Lewis rat at 1 mg/kg, po measured at 4 hrs by hematology analyzer based analysis; assay type: functional; parameters: scale not given: the % may be the effect or the level left
In short: (§1)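 Lewis rats (n = 2−4) dosed orally at 0.5, 1, 2 or 5 mg/kg; blood parent and phosphate metabolite concentrations and lymphocyte counts taken 4 and 24 h post-dose; phosphate-to-parent ratio from 24 h levels; significance versus vehicle by ANOVA with Dunnett's test.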

[2] = Drug concentration in Lewis rat blood assessed as concentration of parent compound at 1 mg/kg, po measured at 4 hrs by LC-MS/MS analysis; assay type: ADME, organism-based; details: for concentration at 4 h: Lewis, blood, read-out: Ct; in short: as §1
[3] = Reduction in circulating lymphocytes count in Lewis rat at 1 mg/kg, po measured at 24 hrs by hematology analyzer based analysis; assay type: organism-based; parameters: scale not given: the % may be the effect or the level left; details: in vivo; in short: as §1
[4] = Drug metabolism in Lewis rat blood assessed as concentration of parent compound at 1 mg/kg, po measured at 24 hrs by LC-MS/MS analysis; assay type: ADME, organism-based; details: for Ct: in vivo, 1 mg/kg, 24 h, BLD = below limit of detection; for concentration at 24 h: Lewis, blood, read-out: Ct; in short: as §1
[5] = Pulmonary toxicity in Lewis rat assessed as fold elevation of BAL protein content at 1 mg/kg, po by chemistry analyzer based analysis relative to control; assay type: organism-based; details: in vivo
In short: (§2)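 Lewis rats dosed orally; bronchoalveolar lavage protein measured at study end, expressed as fold over vehicle control.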

[6] = Half life in Lewis rat at 1 mg/kg, po measured at 4 to 72 hrs; assay type: ADME, organism-based; details: in vivo, time 4-72 hrs
In short: (§3)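 Half-life estimated from oral-dosing blood PK profiles in Lewis rats sampled at four time points: 4, 24, 48 and 72 h.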

[7] = Cardiotoxicity in human iPSC derived cardiomyocytes assessed as change in heart rate at 1 nM measured over 2 hrs by multi-electrode array relative to control; assay type: toxicity, cell-based; details: stem cell-derived cardiomyocyte, 0.001 µM
In short: (§4)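 Phosphate metabolite of each compound prepared and tested on cultured human induced pluripotent stem cell-derived cardiomyocytes at 1 and 10 nM; beat rate change averaged over three or more replicates per concentration unless noted (some n = 2).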

[8] = Cardiotoxicity in human iPSC derived cardiomyocytes assessed as change in heart rate at 10 nM measured over 2 hrs by multi-electrode array relative to control; assay type: toxicity, cell-based; details: stem cell-derived cardiomyocyte, 0.01 µM; in short: as §4
[9] = Drug metabolism in Lewis rat blood assessed as phosphate ester metabolite to parent ratio at 1 mg/kg, po measured at 24 hrs by LC-MS/MS analysis; details: in vivo
[10] = tested on: Rattus norvegicus; assay: Reduction in circulating lymphocytes count in Lewis rat at 2 mg/kg, po measured at 4 hrs by hematology analyzer based analysis; assay type: functional; parameters: scale not given: the % may be the effect or the level left
In short: (§5)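 Lewis rats (n = 2−4) dosed orally; whole-blood lymphocyte counts taken 4 h and 24 h after dosing and reduction expressed versus vehicle-treated rats. Significance by ANOVA with Dunnett's test (p < 0.05 vs vehicle). Blood levels of parent and phosphate metabolite measured at the same time points in this PK/PD screen.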

[11] = Drug concentration in Lewis rat blood assessed as concentration of parent compound at 2 mg/kg, po measured at 4 hrs by LC-MS/MS analysis; assay type: ADME, organism-based; details: Lewis, blood, read-out: Ct; in short: as §1
[12] = Reduction in circulating lymphocytes count in Lewis rat at 2 mg/kg, po measured at 24 hrs by hematology analyzer based analysis; assay type: Functional, organism-based; parameters: scale not given: the % may be the effect or the level left; details: in vivo; in short: as §5
[13] = Drug concentration in Lewis rat blood assessed as concentration of parent compound at 2 mg/kg, po measured at 24 hrs by LC-MS/MS analysis; assay type: ADME, organism-based; details: in vivo; for concentration: read-out: Ct; in short: as §1
[14] = Half life in Lewis rat at 2 mg/kg, po measured at 4 to 72 hrs; assay type: ADME, organism-based; details: Lewis, in vivo, time 4-72 hrs; in short: as §3
[15] = Ratio of drug metabolism in Lewis rat blood assessed as phosphate ester metabolite to parent drug at 2 mg/kg, po measured at 24 hrs by LC-MS/MS analysis; assay type: ADME, organism-based; details: in vivo; in short: as §1
[16] = Pulmonary toxicity in Lewis rat assessed as fold elevation of BAL protein content at 2 mg/kg, po by chemistry analyzer based analysis relative to control; assay type: organism-based; details: in vivo; in short: as §2

SMILES: CCCCSC[C@@H]1CCc2cc([C@H]3CC[C@](N)(CO)C3)ccc2C1
Activity [1]: 6% | Ct ([2]; in vivo, 1 mg/kg, 4 h, BLD = below limit of detection): Bld | Activity [3]: 63% | concentration at 24 h [4]: 73 nM | half-life [6]: 27 h | fold change (FC) [5]: 1.1 | Activity [7]: -28% | Activity [8]: -46% | Ratio [9]: 0.36

SMILES: C=CCCCC[C@@H]1CCc2cc([C@H]3CC[C@](N)(CO)C3)ccc2C1
Activity [1]: 9% | concentration at 4 h [2]: 30 nM | Activity [3]: 75% | concentration at 24 h [4]: 40 nM | half-life [6]: 47 h | Ratio [9]: 19

SMILES: C=CCCOC[C@@H]1CCc2cc([C@H]3CC[C@](N)(CO)C3)ccc2C1
Activity [10]: 55% | concentration at 4 h [11]: 170 nM | Activity [12]: 74% | concentration [13]: 48 nM | half-life [14]: 11 h | Ratio [15]: 0.9

SMILES: CCCCCOC[C@H]1CCc2cc([C@H]3CC[C@](N)(CO)C3)ccc2C1
Activity [1]: 7% | concentration at 4 h [2]: 12 nM | Activity [3]: 32% | concentration at 24 h [4]: 18 nM | fold change (FC) [5]: 1.7

SMILES: CCCCOC[C@@H]1CCc2cc([C@H]3CC[C@](N)(CO)C3)ccc2C1
Activity [1]: 42% | concentration at 4 h [2]: 66 nM | Activity [3]: 71% | concentration at 24 h [4]: 39 nM | fold change (FC) [5]: 0.95 | Ratio [9]: 0.64

SMILES: CC/C=C/CC[C@@H]1CCc2cc([C@H]3CC[C@](N)(CO)C3)ccc2C1
Activity [1]: 27% | concentration at 4 h [2]: 66 nM | Activity [3]: 74% | concentration at 24 h [4]: 140 nM | half-life [6]: 4 h | fold change (FC) [5]: 1.1 | Activity [7]: -11% | Activity [8]: -33% | Ratio [9]: 5.8

SMILES: CCCC/C=C/[C@@H]1CCc2cc([C@H]3CC[C@](N)(CO)C3)ccc2C1
Activity [1]: 0% | concentration at 4 h [2]: 57 nM | Activity [3]: 72% | concentration at 24 h [4]: 77 nM | half-life [6]: > 75 h | Ratio [9]: 2.6

Now from value to compound, other results behind:

concentration at 4 h [2]: 78 nM | Activity [3]: 20% | Ct [4]: Bld
SMILES: CCCOCCOC[C@H]1CCc2cc([C@H]3CC[C@](N)(CO)C3)ccc2C1
Activity [1]: 67% | fold change (FC) [5]: 2.4

concentration at 4 h [11]: 193 nM | Activity [12]: 73% | concentration [13]: 72 nM | Ratio [15]: 0.17
SMILES: CCCSCC[C@@H]1CCc2cc([C@H]3CC[C@](N)(CO)C3)ccc2C1
Activity [10]: 63% | fold change (FC) [16]: 1.1 | Activity [7]: -43% | Activity [8]: -42%

concentration at 4 h [2]: 165 nM | Activity [3]: 69% | concentration at 24 h [4]: 180 nM | half-life [6]: 5 h | Ratio [9]: 1.3
SMILES: CC/C=C\CC[C@@H]1CCc2cc([C@H]3CC[C@](N)(CO)C3)ccc2C1
Activity [1]: 31% | Activity [7]: -21% | Activity [8]: -38%

concentration at 4 h [2]: 24 nM | Activity [3]: 0% | concentration at 24 h [4]: 24 nM | Ratio [9]: 0.27
SMILES: CCCC/C=C\[C@@H]1CCc2cc([C@H]3CC[C@](N)(CO)C3)ccc2C1
Activity [1]: 4%

concentration at 4 h [2]: 27 nM | Activity [3]: 80% | concentration at 24 h [4]: 28 nM
SMILES: CCCCCOC[C@@H]1CCc2cc([C@H]3CC[C@](N)(CO)C3)ccc2C1
Activity [1]: 27% | fold change (FC) [5]: 2

concentration at 4 h [2]: 15 nM | Activity [3]: 13% | Ct [4]: Bld
SMILES: COCCOC[C@@H]1CCc2cc([C@H]3CC[C@](N)(CO)C3)ccc2C1
Activity [1]: 16% | fold change (FC) [5]: 1.3

concentration at 4 h [2]: 46 nM | concentration at 4 h [11]: 100 nM | Activity [3]: 70% | Activity [12]: 40% | Ct [4]: Bld | Ct ([13]; BLD = below limit of detection): Bld | Ratio [15]: 2.4
SMILES: CCCOCCOC1CCc2cc([C@H]3CC[C@](N)(CO)C3)ccc2C1 (stereo partly drawn)
Activity [1]: 72% | Activity [10]: 0% | fold change (FC) [5]: 1.3
